Reference: ChEMBL document CHEMBL1151695, “Design, synthesis and preliminary pharmacological evaluation of new analogues of DM232 (unifiram) and DM235 (sunifiram) as cognition modulators” (Bioorg Med Chem, 2008)
Calls of active or inactive are those of the source. The rule behind the calls is not given here.

Legend:
Mus musculus [1] = assay: Effect on passive avoidance in mouse assessed as latency time to enter dark room in retention session at 10 mg/kg, ip treated 20 mins before training session; format: functional; details: route intraperitoneal
In short: (§1)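 Same step-through passive avoidance without scopolamine. Punishment is a 40 cm fall into 10 °C water on entering the dark room. Mice not entering within 60 s at training were excluded. Compound given ip at 1:10 dilution steps, 20 min before training, in saline or saline/DMSO 4:1. Controls received an extra saline injection right after training. Latency to enter the dark room recorded at training and at next-day retention.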

Mus musculus [2] = assay: Effect on passive avoidance in mouse assessed as latency time to enter dark room in training session at 10 mg/kg, ip treated 20 mins before training session; format: functional; details: route intraperitoneal; in short: as §1
Mus musculus [3] = species on record: Mus musculus; assay: Effect on passive avoidance in mouse treated 20 mins before training session; format: functional; details: read-out: MED; in short: as §1
Mus musculus [4] = assay: Antiamnesic activity in scopolamine-induced mouse assessed as latency time to enter dark room in retention session at 1.0 mg/kg, ip treated 20 mins before training session by passive avoidance test; format: functional; details: route intraperitoneal
In short: (§2)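 Step-through passive avoidance in mice: lit and dark compartments joined by a guillotine door. Entering the dark side drops the mouse 40 cm into 10 °C water, a non-painful punishment. Mice not entering within 60 s at training were excluded. Compound given ip at 1:10 dilution steps […], 20 min before training. Vehicle was saline or saline/DMSO 4:1. Scopolamine 1.5 mg/kg ip immediately after punishment. Retention tested next day. MED is the lowest dose reversing amnesia.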

Mus musculus [5] = assay: Antiamnesic activity in scopolamine-induced mouse assessed as latency time to enter dark room in training session at 1.0 mg/kg, ip treated 20 mins before training session by passive avoidance test; format: functional; details: route intraperitoneal; in short: as §2
Mus musculus [6] = assay: Antiamnesic activity in ip dosed mouse assessed as reversal of scopolamine-induced memory loss treated 20 mins before training session by passive avoidance test; format: functional; details: read-out: MED; in short: as §2
Mus musculus [7] = species on record: Mus musculus; assay: Toxicity in mouse assessed as motor coordination after 45 mins by rotarod test; format: organism-based; details: in vivo, 0.75 h
In short: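 Rota-rod: rod 30 cm long, 15 cm above the base, split into five sections, rotating at 16 rpm. Falls counted over 30 s. Mice with fewer than 3 or more than 6 falls in the pretest were rejected. Performance measured at pretest and 15, 30 and 45 min after test start. Compared with saline-treated mice.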

Mus musculus [8] = species on record: Mus musculus; assay: Toxicity in mouse assessed as spontaneous motility and inspection activity after 5 mins by hole board test; format: organism-based; details: in vivo
In short: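 Hole-board: 40 cm square plane with 16 holes of 3 cm, arranged 4×4. Each mouse placed centrally and free to move for […]. Photocells counted locomotion (spontaneous motility) and hole exploration, both as counts in 5 min. Compared with saline-treated mice.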

Mus musculus [9] = assay: Antiamnesic activity in scopolamine-induced mouse assessed as latency time to enter dark room in retention session at 10 mg/kg, ip treated 20 mins before training session by passive avoidance test; format: functional; details: route intraperitoneal; in short: as §2
Mus musculus [10] = assay: Antiamnesic activity in scopolamine-induced mouse assessed as latency time to enter dark room in training session at 10 mg/kg, ip treated 20 mins before training session by passive avoidance test; format: functional; details: route intraperitoneal; in short: as §2
Mus musculus [11] = assay: Antiamnesic activity in scopolamine-induced mouse assessed as latency time to enter dark room in retention session at 0.01 mg/kg, ip treated 20 mins before training session by passive avoidance test; format: functional; details: route intraperitoneal; in short: as §2
Mus musculus [12] = assay: Antiamnesic activity in scopolamine-induced mouse assessed as latency time to enter dark room in training session at 0.01 mg/kg, ip treated 20 mins before training session by passive avoidance test; format: functional; details: route intraperitoneal; in short: as §2
Mus musculus [13] = assay: Effect on passive avoidance in mouse assessed as latency time to enter dark room in training session at 1.0 mg/kg, ip treated 20 mins before training session; format: functional; details: route intraperitoneal; in short: as §1
Mus musculus [14] = assay: Effect on passive avoidance in mouse assessed as latency time to enter dark room in retention session at 1.0 mg/kg, ip treated 20 mins before training session; format: functional; details: route intraperitoneal; in short: as §1
Mus musculus [15] = assay: Effect on passive avoidance in mouse assessed as latency time to enter dark room in retention session at 0.1 mg/kg, ip treated 20 mins before training session; format: functional; details: route intraperitoneal; in short: as §1
Mus musculus [16] = assay: Effect on passive avoidance in mouse assessed as latency time to enter dark room in training session at 0.1 mg/kg, ip treated 20 mins before training session; format: functional; details: route intraperitoneal; in short: as §1
Mus musculus [17] = assay: Antiamnesic activity in mouse assessed as reversal of scopolamine-induced memory loss at 10 mg/kg, ip treated 20 mins before training session by passive avoidance test; format: functional, organism-based; parameters: dose 10 mg/kg; in short: as §2
Mus musculus [18] = assay: Antiamnesic activity in scopolamine-induced mouse assessed as latency time to enter dark room in retention session at 0.1 mg/kg, ip treated 20 mins before training session by passive avoidance test; format: functional; details: route intraperitoneal; in short: as §2
Mus musculus [19] = assay: Antiamnesic activity in scopolamine-induced mouse assessed as latency time to enter dark room in training session at 0.1 mg/kg, ip treated 20 mins before training session by passive avoidance test; format: functional; details: route intraperitoneal; in short: as §2
Mus musculus [20] = assay: Effect on passive avoidance in mouse assessed as latency time to enter dark room in retention session at 0.01 mg/kg, ip treated 20 mins before training session; format: functional; details: route intraperitoneal; in short: as §1
Mus musculus [21] = assay: Effect on passive avoidance in mouse assessed as latency time to enter dark room in training session at 0.01 mg/kg, ip treated 20 mins before training session; format: functional; details: route intraperitoneal; in short: as §1

| SMILES | minimal effective dose (Mus musculus [3]) [mg/kg] | minimal effective dose (Mus musculus [6]) [mg/kg] | Activity (Mus musculus [7]) | Activity (Mus musculus [8]) | Activity (Mus musculus [17]) | other results |
| --- | --- | --- | --- | --- | --- | --- |
| CC(=O)N[C@H]1CC[C@@H](NS(=O)(=O)c2ccc(F)cc2)CC1 | 10 | 1 | Non-toxic | Non-toxic | – | Activity (Mus musculus [1]): 156.6 s; Activity (Mus musculus [2]): 32 s; Activity (Mus musculus [4]): 104.5 s; Activity (Mus musculus [5]): 19.1 s |
| CC(C)S(=O)(=O)N1CCN2C(=O)c3ccccc3C2C1 (stereo not given) | – | 1 | Non-toxic | Non-toxic | – | Activity (Mus musculus [4]): 85.5 s; Activity (Mus musculus [5]): 16.3 s |
| CC(=O)N1CCN(C(=O)c2ccccc2)CC1 | – | 10 | Non-toxic | Non-toxic | – | Activity (Mus musculus [9]): 119 s; Activity (Mus musculus [10]): 11.3 s |
| CC(C)S(=O)(=O)N(C)c1ccc(N(C)C(=O)c2ccccc2)cc1 | 1 | 0.01 | Non-toxic | Non-toxic | – | Activity (Mus musculus [11]): 91.8 s; Activity (Mus musculus [12]): 20.7 s; Activity (Mus musculus [13]): 19.6 s; Activity (Mus musculus [14]): 123.6 s |
| CC(=O)NC1CCN(S(=O)(=O)c2ccc(F)cc2)CC1 [SAPUNIFIRAM] | 0.1 | 0.01 | Non-toxic | Non-toxic | – | Activity (Mus musculus [15]): 126.8 s; Activity (Mus musculus [16]): 19.1 s; Activity (Mus musculus [11]): 90.6 s; Activity (Mus musculus [12]): 14.5 s |
| CC(=O)Nc1ccc(NS(=O)(=O)C(C)C)cc1 | – | – | Non-toxic | Non-toxic | inactive | – |
| CCC(=O)N[C@H]1CC[C@H](NC(=O)CC)CC1 | – | – | Non-toxic | Non-toxic | inactive | – |
| O=C1c2ccccc2C2CN(S(=O)(=O)c3ccc(F)cc3)CCN12 (stereo not given) | – | 0.1 | Non-toxic | Non-toxic | – | Activity (Mus musculus [18]): 74.5 s; Activity (Mus musculus [19]): 15.6 s |
| CC(C)S(=O)(=O)N1CCN2C(=O)CCC2C1 (stereo not given) | 10 | – | Non-toxic | Non-toxic | – | Activity (Mus musculus [1]): 61.5 s; Activity (Mus musculus [2]): 13.6 s |
| CC(C)S(=O)(=O)Nc1ccc(NS(=O)(=O)c2ccc(F)cc2)cc1 | 10 | 1 | Non-toxic | Non-toxic | – | Activity (Mus musculus [1]): 125.2 s; Activity (Mus musculus [2]): 21.1 s; Activity (Mus musculus [4]): 76.3 s; Activity (Mus musculus [5]): 19.1 s |
| CC(C)S(=O)(=O)Nc1ccc(NC(=O)c2ccccc2)cc1 | 1 | 10 | Non-toxic | Non-toxic | – | Activity (Mus musculus [9]): 88.1 s; Activity (Mus musculus [10]): 16.8 s; Activity (Mus musculus [13]): 22.1 s; Activity (Mus musculus [14]): 116.7 s |
| CC(=O)N[C@H]1CC[C@H](NC(=O)c2ccccc2)CC1 | – | – | Non-toxic | Non-toxic | inactive | – |
| CCC(=O)N[C@H]1CC[C@H](NC(=O)c2ccccc2)CC1 | – | – | Non-toxic | Non-toxic | inactive | – |
| CC(=O)N[C@H]1CC[C@H](NS(=O)(=O)c2ccc(F)cc2)CC1 | 0.01 | 10 | Non-toxic | Non-toxic | – | Activity (Mus musculus [20]): 52.8 s; Activity (Mus musculus [21]): 19.2 s; Activity (Mus musculus [9]): 26.3 s; Activity (Mus musculus [10]): 17 s |
| CCC(=O)Nc1ccc(NS(=O)(=O)c2ccc(F)cc2)cc1 | – | – | Non-toxic | Non-toxic | inactive | – |
| CCC(=O)Nc1ccc(NS(=O)(=O)C(C)C)cc1 | – | – | Non-toxic | Non-toxic | inactive | – |
| CC(C)S(=O)(=O)N[C@H]1CC[C@H](NC(=O)c2ccccc2)CC1 | – | – | Non-toxic | Non-toxic | inactive | – |
| CC(C)S(=O)(=O)Nc1ccc(N(C)C(=O)c2ccccc2)cc1 | 0.1 | 0.1 | Non-toxic | Non-toxic | – | Activity (Mus musculus [15]): 121 s; Activity (Mus musculus [16]): 17.3 s; Activity (Mus musculus [18]): 75.9 s; Activity (Mus musculus [19]): 21.6 s |
| CC(C)S(=O)(=O)N(C)c1ccc(NC(=O)c2ccccc2)cc1 | – | 0.01 | Non-toxic | Non-toxic | – | Activity (Mus musculus [11]): 66.7 s; Activity (Mus musculus [12]): 20.6 s |
| CCC(=O)N[C@H]1CC[C@@H](NC(=O)CC)CC1 | 10 | 1 | Non-toxic | Non-toxic | – | Activity (Mus musculus [1]): 165.2 s; Activity (Mus musculus [2]): 34.8 s; Activity (Mus musculus [4]): 106.2 s; Activity (Mus musculus [5]): 17.8 s |
| O=C(N[C@H]1CC[C@H](NS(=O)(=O)c2ccc(F)cc2)CC1)c1ccccc1 | – | – | Non-toxic | Non-toxic | inactive | – |
| CC(=O)Nc1ccc(NC(=O)c2ccccc2)cc1 | – | – | Non-toxic | Non-toxic | inactive | – |
| CCC(=O)N1CCN2C(=O)c3ccccc3C2C1 (stereo not given) | – | – | Non-toxic | Non-toxic | inactive | – |
| CCC(=O)N[C@H]1CC[C@H](NS(=O)(=O)c2ccc(F)cc2)CC1 | 0.1 | 1 | Non-toxic | Non-toxic | – | Activity (Mus musculus [15]): 56.3 s; Activity (Mus musculus [16]): 16.9 s; Activity (Mus musculus [4]): 16.4 s; Activity (Mus musculus [5]): 17.5 s |
| CC(=O)N1CCN2C(=O)c3ccccc3C2C1 (stereo not given) | – | – | Non-toxic | Non-toxic | inactive | – |
| CC(C)S(=O)(=O)Nc1ccc(N(C)S(=O)(=O)c2ccc(F)cc2)cc1 | 1 | 0.1 | Non-toxic | Non-toxic | – | Activity (Mus musculus [18]): 103.6 s; Activity (Mus musculus [19]): 20.2 s; Activity (Mus musculus [13]): 26.2 s; Activity (Mus musculus [14]): 149.8 s |
| CC(=O)Nc1ccc(NS(=O)(=O)c2ccc(F)cc2)cc1 | – | – | Non-toxic | Non-toxic | inactive | – |
| CC(C)S(=O)(=O)N(C)c1ccc(N(C)S(=O)(=O)c2ccc(F)cc2)cc1 | 1 | 0.01 | Non-toxic | Non-toxic | – | Activity (Mus musculus [11]): 70.5 s; Activity (Mus musculus [12]): 18.8 s; Activity (Mus musculus [13]): 30 s; Activity (Mus musculus [14]): 158.6 s |
| O=C(Nc1ccc(NS(=O)(=O)c2ccc(F)cc2)cc1)c1ccccc1 | – | – | Non-toxic | Non-toxic | inactive | – |
| CCC(=O)N[C@H]1CC[C@@H](NS(=O)(=O)c2ccc(F)cc2)CC1 | 10 | 0.1 | Non-toxic | Non-toxic | – | Activity (Mus musculus [1]): 162.9 s; Activity (Mus musculus [2]): 25.3 s; Activity (Mus musculus [18]): 89.1 s; Activity (Mus musculus [19]): 16.8 s |
